PLAP act: PLAP enzyme activators, biochemical, luminescence, HTS; purified PLAP enzyme, luminescent substrate read-out; hits give high values; activation fold at 20 µM; 96,000 tested, 1.2% active; in the data active means activation fold above about 2
HePTP inhibitor: inhibitors of human HePTP phosphatase, primary screen, biochemical, absorbance, leukemia target; inhibition, % at 20 µM; recombinant HePTP phosphatase activity, OD absorbance; 110,000 tested, 0.64% active; in the data active means inhibition above about 50%;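 further: plate controls were vehicle for no effect and reference inhibitor for full effect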
Target sequence (P35236 whole entry, looked up): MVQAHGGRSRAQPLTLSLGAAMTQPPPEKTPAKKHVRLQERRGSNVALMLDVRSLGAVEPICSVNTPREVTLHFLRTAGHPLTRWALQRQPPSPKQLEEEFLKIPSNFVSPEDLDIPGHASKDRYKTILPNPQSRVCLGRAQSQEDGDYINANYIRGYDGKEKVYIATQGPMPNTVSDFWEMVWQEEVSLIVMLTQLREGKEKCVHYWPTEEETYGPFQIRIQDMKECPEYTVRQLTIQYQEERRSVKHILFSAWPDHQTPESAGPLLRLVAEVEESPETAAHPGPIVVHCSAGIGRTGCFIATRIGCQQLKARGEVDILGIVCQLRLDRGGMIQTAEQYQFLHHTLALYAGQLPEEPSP
Ecoli tolC: growth inhibitors of E. coli tolC mutant, primary screen, strain BW25113 ΔtolC::kan, 384-well. OD615. growth inhibition, % at 10 µM (by protocol). 65,000 tested, 2.2% active;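 active means growth inhibition at or above a cutoff equal to the mean over every tested compound plus 3 SD, cut at about 60% in these data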;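 further: growth measured after 20 h incubation at 37 °C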
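Test system: tolC-deleted E. coli BW25113; medium: LB with kanamycin 50 µg/mL; compound: single-point testing at 10 µM; incubation: 20 h compound exposure of bacteria at 37 °C; signal: OD at 615 nm; evaluation: growth inhibition in percent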
E coli WT exp: growth inhibitors of wild-type E. coli, primary screen, strain BW25113, expanded library, OD600; OD600 absorbance; growth inhibition, % at 100 µM; 98,000 tested, 0.15% active; AID 710, 2007;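 active means growth inhibition above about 50% at one test dose, limit read from the data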;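 further: growth measured after 20 h incubation at 37 °C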
PostGolgi ctrl: growth inhibition of yeast control strain, primary screen, counter-screen for post-Golgi transport modulator project; efflux-deficient yeast background strain, growth absorbance A615, 16 h; inhibition, % at 10 µM; 98,000 tested, 5% active
PostGolgi yeast: phenotypic screen on post-Golgi transport, primary screen | post-Golgi transport phenotypic cell assay | inhibition, % at 10 µM | 98,000 tested, 0.9% active;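 further: yeast cells grown in 1536-well plates; yeast grown about 18 h at 30C before absorbance read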
* marks the source's active call; other numbers are inactive results. Hits are enriched below; roughly 5.5% of the tested compounds scored in any of these assays. Unless noted, no stated cut-off is given here; in the data, active means inhibition above about 30%; inactive means the rest.

Results for CCOC(=O)c1cccc(NC(=O)Nc2cc(OC)ccc2OC)c1 ?
PLAP act: 1; HePTP inhibitor: 9; Ecoli tolC: 83*; E coli WT exp: 4; PostGolgi ctrl: 3; PostGolgi yeast: -5

Results for Nc1nc(Sc2ccc(C(F)(F)F)cc2[N+](=O)[O-])n[nH]1 ?
PLAP act: 2*; E coli WT exp: 13; PostGolgi ctrl: -1; PostGolgi yeast: 3

What do the screens show for `CCCc1ccc(OCCNC(C)=O)cc1`?
HePTP inhibitor: 6; Ecoli tolC: -13; E coli WT exp: 6; PostGolgi ctrl: 4; PostGolgi yeast: 5

How did Cc1nc2sccn2c1-c1nc(-c2cc3ccccc3o2)cs1 do in these assays?
PLAP act: 1.7; HePTP inhibitor: 2; Ecoli tolC: -3; E coli WT exp: 0; PostGolgi ctrl: 34*; PostGolgi yeast: 1

How did CC(=O)Nc1ccc(S(=O)(=O)N2CCN(c3cc(C)ccc3C)CC2)cc1 do in these assays?
PLAP act: 1.4; HePTP inhibitor: 0; Ecoli tolC: 31; E coli WT exp: -1; PostGolgi ctrl: 58*; PostGolgi yeast: 6

How did COc1ccc(-c2noc(Cc3ccc(Cl)cc3)n2)cc1OC do in these assays?
PLAP act: 1.1; HePTP inhibitor: 1; Ecoli tolC: 63*; E coli WT exp: -12; PostGolgi ctrl: 26; PostGolgi yeast: 6

What do the screens show for `CC(=O)c1cnc2nc(C)nn2c1C`?
PLAP act: 1; HePTP inhibitor: 8; Ecoli tolC: -31; E coli WT exp: 9; PostGolgi ctrl: -5; PostGolgi yeast: 32*

What do the screens show for `Cc1ccc(-c2noc(CN(C(=O)C(c3ccccc3)c3ccccc3)C(C)C)n2)cc1`?
PLAP act: 1.1; E coli WT exp: -19; PostGolgi ctrl: 12; PostGolgi yeast: -2

What do the screens show for `O=C1NN(c2ccc(I)cc2)C(=O)/C1=C\c1ccc(F)cc1`?
HePTP inhibitor: 104*

How did CCCn1c(N)c(C(=O)CSc2nc(C)cs2)c(=O)n(C)c1=O do in these assays?
PLAP act: 0.9; E coli WT exp: 2; PostGolgi ctrl: 13; PostGolgi yeast: 35*

Results for CCN=C(Nc1cc(Cl)cc(Cl)c1)SC1CC(=O)N(c2cccc(OC)c2)C1=O (stereo unspecified) ?
HePTP inhibitor: -8

Results for O=c1cc(N2CCCCC2)c(-c2ccccc2)nn1Cc1ccc(Cl)cc1 ?
PLAP act: 0.9; E coli WT exp: -4; PostGolgi ctrl: 30; PostGolgi yeast: -2

What do the screens show for `O=C1CCCN1CC(CN1CCOCC1)Sc1nnnn1-c1ccccc1` (stereo unspecified)?
PLAP act: 1.3; HePTP inhibitor: 2; Ecoli tolC: -16; E coli WT exp: 6; PostGolgi ctrl: 3; PostGolgi yeast: 1

What do the screens show for `COc1cc(NS(=O)(=O)c2ccc(OC)c(C)c2C)c(OC)cc1Cl`?
PLAP act: 1.2; HePTP inhibitor: 6; Ecoli tolC: 65*; E coli WT exp: -11; PostGolgi ctrl: 36*; PostGolgi yeast: -5

How did Cn1c(=O)c2c(nc(NCc3ccco3)n2CC(O)COc2ccccc2)n(C)c1=O (stereo unspecified) do in these assays?
PLAP act: 1.1; HePTP inhibitor: 6; Ecoli tolC: 0; E coli WT exp: -1; PostGolgi ctrl: 40*; PostGolgi yeast: -1

What do the screens show for `c1ccc(-c2nnc(CSc3nc4ccccc4[nH]3)o2)cc1`?
PLAP act: 2.2*; HePTP inhibitor: 11; Ecoli tolC: 22; E coli WT exp: 6; PostGolgi ctrl: 19; PostGolgi yeast: 1

What do the screens show for `COc1ccc(Cc2c(O)nc(SCC(=O)Nc3ccccc3OC)[nH]c2=O)cc1`?
HePTP inhibitor: 11

Results for O=[N+]([O-])c1ccc2nc(/C=C/c3ccc(Cl)cc3)[nH]c2c1 ?
PLAP act: 1; E coli WT exp: 14; PostGolgi ctrl: 75*; PostGolgi yeast: 47*

Results for CCOc1ccc(Nc2nc(-c3ccccn3)cs2)cc1 ?
HePTP inhibitor: 7

How did Cc1cc2oc(=O)cc(CN3CCc4ccccc43)c2cc1Cl do in these assays?
PLAP act: 0.9; HePTP inhibitor: 7; Ecoli tolC: 27; E coli WT exp: -1; PostGolgi ctrl: 36*; PostGolgi yeast: -1

How did Cc1sc(NC(=O)CCC2CCCCC2)nc1-c1ccccc1 do in these assays?
HePTP inhibitor: 102*

How did COc1ccc(C2(N(C(C)=O)c3ccccc3)C(=O)c3ccccc3C2=O)cc1 do in these assays?
HePTP inhibitor: 4

Results for COc1ccc(S(=O)(=O)N(CC(=O)Nc2cccc(C(C)=O)c2)c2ccc(C)cc2)cc1OC ?
HePTP inhibitor: 7

Results for Cn1c2ccccc2c2c(C(=O)N3CCN(c4ccccc4)CC3)cn(C3CCCC3)c(=O)c21 ?
PLAP act: 1.6; HePTP inhibitor: -5; Ecoli tolC: 27; E coli WT exp: -25; PostGolgi ctrl: 22; PostGolgi yeast: 5

What do the screens show for `Cc1ccc(C(=O)c2cn[nH]c2-c2ccccc2O)cc1`?
PLAP act: 2*; E coli WT exp: 0; PostGolgi ctrl: 13; PostGolgi yeast: 0

What do the screens show for `CCCn1c(SCC(=O)N2CCN(c3ccccc3)CC2)nc2ccccc2c1=O`?
PLAP act: 0.9; HePTP inhibitor: -4; Ecoli tolC: 14; E coli WT exp: -17; PostGolgi ctrl: 51*; PostGolgi yeast: 1

What do the screens show for `CCNC(=O)c1cc(-c2ccc(Cl)s2)nc2ccccc12`?
HePTP inhibitor: 41

What do the screens show for `CCCS(=O)(=O)c1cn2cccc(N)c2c1S(=O)(=O)CCC`?
PLAP act: 1; HePTP inhibitor: 1; Ecoli tolC: 8; E coli WT exp: -1; PostGolgi ctrl: 31*; PostGolgi yeast: -1

What do the screens show for `O=C(CSc1nc2ccccc2c(=O)n1Cc1ccco1)c1ccccc1`?
PLAP act: 0.9; HePTP inhibitor: -5; Ecoli tolC: 31; E coli WT exp: -11; PostGolgi ctrl: 31*; PostGolgi yeast: -4

What do the screens show for `COc1ccc(OC)c(/C(C)=N\NC(=O)c2cccnc2)c1`?
HePTP inhibitor: 2

Results for CCCc1ccc(OCC(=O)NNC(=O)C2COc3ccccc3O2)cc1 (stereo unspecified) ?
HePTP inhibitor: -4

Results for CCN(CC)S(=O)(=O)c1ccc2c(c1)OCCO2 ?
HePTP inhibitor: 10

Results for O=C(NC(=S)Nc1ccc2oc(-c3ccc(I)cc3)nc2c1)c1ccco1 ?
HePTP inhibitor: 4

What do the screens show for `CCN(c1ccccc1)c1ncnc2c1cnn2-c1ccccc1`?
PLAP act: 1.5; HePTP inhibitor: 1; Ecoli tolC: 100*; E coli WT exp: -2; PostGolgi ctrl: 25; PostGolgi yeast: -5
